Published values of several laboratories.
Protocols differ between the studies behind these lines.
Target: MAP kinase-interacting serine/threonine-protein kinase 2 (MKNK2, Homo sapiens, UniProt Q9HBH9)

| SMILES | observed | action | method | tested at | quantity | result |
| --- | --- | --- | --- | --- | --- | --- |
| Cc1c[nH]c2nccc(Oc3c(F)cc(Nc4cc(Cl)nc(N)n4)cc3F)c12 | cell-free assay |  | competition with immobilised ligand | 0.1 µM | remaining binding | 90% |
| CSc1nc(C)c(-c2ccnc(Nc3ccc(N4CCOCC4)cc3)c2)[nH]1 | enzyme activity | inhibitor |  | 10 µM | inhibition | 94.9% |
| CS(=O)(=O)N1CCCC(NC(=O)[C@H](CCC2CCCCC2)NC(=O)c2ccc(CNC(=O)c3cnc4ccccn34)cc2)C1 (some centres unmarked) | cell-free assay |  | competition with immobilised ligand | 0.1 µM | remaining binding | 84% |
| Nc1nc(NC2CCCCC2)sc1C(=O)c1ccccc1 | enzyme activity | inhibitor |  | 10 µM | remaining activity | 94% |
| O=C(Nc1cnn(-c2csc(C(=O)NC3COC3)c2)c1)Nc1ccccc1Cl | enzyme activity | inhibitor |  | 5 µM | remaining activity | 99.3% |
| COc1cc(Cl)c(C(=O)N[C@@H](CN[C@H]2CC[C@@H](N)CC2)Cc2ccc(C#N)cc2)cc1-c1ccc(CN[C@H](C)c2ccc(C)cc2)o1 | enzyme activity | inhibitor |  | 1 µM | remaining activity | 102% |
| CCN(CC)CCNC(=O)c1c(C)[nH]c(/C=C2\C(=O)Nc3ccc(F)cc32)c1C | enzyme activity | inhibitor |  | 0.3 µM | inhibition | -18% |
| CC(=O)N1CCC(c2ccc(C(=O)NC3=NCCN3)cc2C(F)(F)F)CC1 | cell-free assay |  | competition with immobilised ligand | 1 µM | remaining binding | 100% |
| Cc1cc(NC(=O)c2cccc3cc(-c4cccc5[nH]nc(N)c45)ccc23)ccc1F | enzyme activity | inhibitor |  | 0.1 µM | activity vs control | 111% |
| CNC(=O)c1cc(Oc2ccc(NC(=O)Nc3ccc(Cl)c(C(F)(F)F)c3)cc2)ccn1 | enzyme activity | inhibitor |  | 10 µM | inhibition | 90% |
| COc1cc(-c2cn(C3CCc4ccccc4N(CC(F)(F)F)C3=O)nn2)ccc1-n1ccc(C)n1 (centres unmarked) | cell-free assay |  | competition with immobilised ligand | 1 µM | remaining binding | 66% |
| CS(=O)(=O)Nc1cccc(-c2csc(NC(=O)CSc3nc4nccnc4c(=O)n3CCc3ccccc3)n2)c1 | enzyme activity | inhibitor |  | 10 µM | inhibition | -10% |
| Cc1sc(C(=O)NC2COC2)cc1-n1cc(NC(=O)Nc2c(F)cccc2Cl)cn1 | enzyme activity | inhibitor |  | 10 µM | remaining activity | 83.4% |
| O=C1Nc2ccc(Cl)cc2C1=Cc1cc(Cl)c(O)c(Cl)c1 | cell-free assay |  |  | 0.5 µM | remaining signal | 88.7% |
| O=C(NCc1ncc(C(F)(F)F)cc1Cl)c1ccc2c(c1)C1(CCS(=O)(=O)CC1)[C@@H](C1CC1)N2S(=O)(=O)c1ccc(F)cc1 | cell-free assay |  | competition with immobilised ligand | 1 µM | remaining binding | 76% |
| Cc1ccc(Nc2nccc(N(C)c3ccc4c(C)n(C)nc4c3)n2)cc1S(N)(=O)=O | enzyme activity | inhibitor |  | 10 µM | inhibition | 9% |

| SMILES | observed | action | method | tested at | quantity | result |
| --- | --- | --- | --- | --- | --- | --- |
| CC(C)(O)c1cncc(-c2nc3ccc(F)cc3n2C2CC2)c1 | cell-free assay |  | competition with immobilised ligand | 1 µM | remaining binding | 100% |
| FC(F)c1nc2ccccc2n1-c1nc(N2CCOCC2)nc(N2CCOCC2)n1 | enzyme activity | inhibitor |  | 10 µM | remaining activity | 101% |
| COc1cc(Nc2cnc(C#N)c(O[C@H](C)CN(C)C)n2)ncc1-c1cnn(C)c1 | enzyme activity | inhibitor | radiometric | 1 µM | remaining activity | 98% |
| CC(C)(C)C(=O)c1sc(NC2CCCCC2)nc1N | enzyme activity | inhibitor |  | 10 µM | remaining activity | 96% |
| COc1cc2c(Nc3ccc(Br)cc3F)ncnc2cc1OCC1CCN(C)CC1 | cell-free assay |  |  | 0.5 µM | remaining signal | 86.9% |
| Oc1cccc(-c2nc(N3CCOCC3)c3oc4ncccc4c3n2)c1 | enzyme activity | inhibitor |  | 10 µM | remaining activity | 90% |
| O=C(N[C@H]1CCCCC/C=C\C2C[C@@]2(C(=O)O)NC(=O)[C@@H]2C[C@@H](Oc3ccncc3)CN2C1=O)OC1CCCC1 (some centres unmarked) | binding |  | competition with immobilised ligand | 1 µM | remaining binding | 75% |
| CC(C)(C)c1nc2c(s1)c1nc(N)ncc1c1ccc(NS(=O)(=O)c3c(F)cccc3F)c(F)c12 | enzyme activity | inhibitor | radiometric | 1 µM | remaining activity | 98% |
| FC(F)(F)Oc1cccc(-c2cnc3ccc(-c4ccncc4)nn23)c1 | enzyme activity | inhibitor | radiometric | 1 µM | activity vs control | 66% |
| CC(C)c1ccc(NC(=O)c2cccs2)c(-c2nc3ccccc3[nH]c2=O)c1 | enzyme activity | inhibitor |  | 1 µM | activity vs control | 97% |
| Cc1ncc(C(=O)Nc2ccc(CN3CCN(C)CC3)c(C(F)(F)F)c2)cc1C#Cc1cnc2cccnn12 | enzyme activity | inhibitor |  | 0.123 µM | inhibition | 51% |
| N#CCCc1ccc2c(c1)-c1[nH]c3ccc([N+](=O)[O-])cc3c1CC(=O)N2 | cell-free assay |  |  | 0.5 µM | remaining signal | 87.7% |
| CN1CC(Oc2cnc(C#N)cc2-c2ccn3nc(NC(=O)C4CC4)cc3c2)C1 | enzyme activity | inhibitor |  | 1 µM | inhibition | 5% |
| COc1ccc(COc2ccc(Cc3cnc(N)nc3N)cc2OC)cc1 | cell-free assay |  |  | 0.5 µM | remaining signal | 90.6% |
| CC1=C(C#N)[C@@H](c2ccc3[nH]nc(C)c3c2)C(C#N)=C(c2ccc(Cl)cc2)N1 | cell-free assay |  | competition with immobilised ligand | 1 µM | remaining binding | 90.6% |
| Nc1ncnc2occ(-c3ccc(NC(=O)Nc4cc(C(F)(F)F)ccc4F)cc3)c12 | cell-free assay | inhibitor |  | 20 µM | remaining signal | 0% |
